{"source": "paper PMC7116037", "about": "(Structure (London, England : 1993), 2020)", "key": {"[1]": {"target": "rat βarr2 (Rattus norvegicus, UniProt P29067)", "sequence (P29067 whole entry)": "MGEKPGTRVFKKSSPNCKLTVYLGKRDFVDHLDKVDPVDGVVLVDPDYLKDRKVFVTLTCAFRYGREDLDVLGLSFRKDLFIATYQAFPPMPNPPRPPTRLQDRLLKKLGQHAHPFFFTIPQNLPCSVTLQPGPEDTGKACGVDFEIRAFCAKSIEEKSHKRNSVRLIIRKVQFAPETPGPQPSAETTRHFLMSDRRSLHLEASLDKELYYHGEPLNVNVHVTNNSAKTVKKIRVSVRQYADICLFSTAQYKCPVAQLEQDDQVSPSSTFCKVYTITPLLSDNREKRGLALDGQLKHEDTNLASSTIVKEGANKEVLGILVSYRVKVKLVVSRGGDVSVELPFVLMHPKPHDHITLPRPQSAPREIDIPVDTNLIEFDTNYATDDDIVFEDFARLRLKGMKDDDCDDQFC", "experiment": "Isothermal titration calorimetry of C7pp binding to full-length βarr2", "conditions": "298 K, 20 mM Tris-HCl pH 8.0, 200 mM NaCl", "how_it_was_run": "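Rat βarr2 (1–410 WT), expressed in E. coli BL21(DE3)pLysS, in 20 mM Tris-HCl pH 8.0, 200 mM NaCl at 100 μM or 30 μM in the cell, degassed at 295 K. Titration at 298 K: 2.5 μL of C7pp ([…] syringe solution) injected every 200 s with gentle stirring. Binding constant and stoichiometry fitted from the titration curve; n = 3 independent experiments.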"}, "[2]": {"test_system": "truncated version of βarr2", "experiment": "HDX-MS profile of truncated βarr2 upon co-incubation with C7pp", "design": "species or system Rattus norvegicus", "conditions": "truncated βarr2 lacking residues 357–410; data not shown"}, "[3]": {"test_system": "βarr2", "experiment": "HDX-MS profile of βarr2 upon C7pp binding", "design": "species or system Rattus norvegicus", "conditions": "100 μM βarr2, 500 μM peptide, 1 h at room temperature"}, "[4]": {"target": "Rattus norvegicus wild-type β-arrestin 2 (βarr2 1-410) (Rattus norvegicus) (UniProt P29067)", "sequence (P29067 whole entry)": "as above", "experiment": "ITC"}}, "note": "Where a SMILES comes first, the peptide text is derived from it. [ ]: non-standard residue; d: D form. pT = C[C@@H](OP(=O)(O)O)[C@H](N)C(=O)O; pS = N[C@@H](COP(=O)(O)O)C(=O)O"}
{"molecule": "CC[C@H](C)[C@H](N)C(=O)N[C@@H](Cc1ccccc1)C(=O)N[C@@H](CCCCN)C(=O)N[C@@H](Cc1ccc(O)cc1)C(=O)N[C@@H](COP(=O)(O)O)C(=O)N[C@@H](C)C(=O)N[C@@H](CCCCN)C(=O)N[C@H](C(=O)NCC(=O)N[C@@H](CC(C)C)C(=O)N[C@H](C(=O)N[C@@H](CCCCN)C(=O)N[C@@H](CC(C)C)C(=O)N[C@H](C(=O)N[C@@H](CC(=O)O)C(=O)O)[C@@H](C)CC)[C@@H](C)OP(=O)(O)O)[C@@H](C)OP(=O)(O)O", "note": "[C7pp] (H-IFKY[pS]AK[pT]GL[pT]KLID-OH; N-terminus and C-terminus assumed)", "values": [{"measurement": "binding behaviour (ITC)", "setting": "[1]", "value": "monophasic binding with βarr2"}, {"measurement": "HDX profile of truncated βarr2 upon co-incubation", "setting": "[2]", "value": "did not change upon co-incubation with C7pp"}, {"measurement": "HDX-MS: helix formation in the finger loop", "setting": "[3]", "value": "did not indicate a helix formation in the finger loop"}]}
{"molecule": "CXCR7 phosphopeptide (C7pp)", "values": [{"measurement": "Kd", "setting": "[4]", "value": 3.08, "unit": "µM"}]}
